Experimental data from ChEMBL document CHEMBL1130011, “Chemical and biological studies on a series of novel (trans-(1R,2R)-, trans-(1S,2S)-, and cis-1,2-diaminocyclohexane)platinum(IV) carboxylate complexes” (J Med Chem, 1997).

Tests used:
Format in all cases: functional, organism-based
Mus musculus [1] = experiment: Antitumor activity against L1210/0 leukemia cells in mice at the optimal dose of 75 mg/kg/injection (median survival time of [treated mice/control mice])
Summary of the method: (§1)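 Male B6D2F1 (C57BL/6 × DBA/2) mice were inoculated ip with 1 × 10^5 leukemia cells on day 0. Drug was given ip on days 1, 5 and 9, prepared in water or 0.9% NaCl and administered immediately, over a dose range of 0.5–200 mg/kg/injection. Animals were monitored daily. %T/C = median survival of treated × 100/median survival of controls. Cures were mice alive at day 60.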

Mus musculus [2] = experiment: Antitumor activity against L1210/cisplatin leukemia cells in mice at the optimal dose of 75 mg/kg/injection (median survival time of [treated mice/control mice]); summary of the method: as §1
Mus musculus [3] = experiment: Antitumor activity against L1210/0 leukemia cells in mice at the optimal dose of 5 mg/kg/injection (median survival time of [treated mice/control mice]); summary of the method: as §1
Mus musculus [4] = experiment: Antitumor activity against L1210/cisplatin leukemia cells in mice at the optimal dose of 5 mg/kg/injection (median survival time of [treated mice/control mice]); summary of the method: as §1
Mus musculus [5] = experiment: Antitumor activity against M5076 reticulosarcoma grown subcutaneously in mice at the optimal dose of 5 mg/kg/injection
Summary of the method: (§2)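 Male B6D2F1 (C57BL/6 × DBA/2) mice received 1 × 10^7 M5076 cells sc on day 0. Drug was given ip on days 5, 9, 13 and 17, prepared in water or 0.9% NaCl and given immediately, over a dose range of 0.5–200 mg/kg/injection. Animals were monitored daily. Results are expressed as %T/C (median survival ratio × 100) or as tumor growth delay.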

Mus musculus [6] = experiment: Antitumor activity against L1210/0 leukemia cells in mice at the optimal dose of 200 mg/kg/injection (median survival time of [treated mice/control mice]); summary of the method: as §1
Mus musculus [7] = experiment: Antitumor activity against L1210/0 leukemia cells in mice at the optimal dose of 100 mg/kg/injection (median survival time of [treated mice/control mice]); summary of the method: as §1
Mus musculus [8] = experiment: Antitumor activity against L1210/cisplatin leukemia cells in mice at the optimal dose of 50 mg/kg/injection (median survival time of [treated mice/control mice]); summary of the method: as §1
Mus musculus [9] = experiment: Antitumor activity against M5076 reticulosarcoma grown subcutaneously in mice at the optimal dose of 100 mg/kg/injection; summary of the method: as §2
Mus musculus [10] = experiment: Antitumor activity against L1210/cisplatin leukemia cells in mice at the optimal dose of 200 mg/kg/injection (median survival time of [treated mice/control mice]); summary of the method: as §1
Mus musculus [11] = experiment: Antitumor activity against M5076 reticulosarcoma grown subcutaneously in mice at the optimal dose of 200 mg/kg/injection; summary of the method: as §2
Mus musculus [12] = experiment: Antitumor activity against L1210/0 leukemia cells in mice at the optimal dose of 50 mg/kg/injection (median survival time of [treated mice/control mice]); summary of the method: as §1
Mus musculus [13] = experiment: Antitumor activity against L1210/cisplatin leukemia cells in mice at the optimal dose of 100 mg/kg/injection (median survival time of [treated mice/control mice]); summary of the method: as §1
Mus musculus [14] = experiment: Antitumor activity against L1210/0 leukemia cells in mice at the optimal dose of 25 mg/kg/injection (median survival time of [treated mice/control mice]); summary of the method: as §1
Mus musculus [15] = experiment: Antitumor activity against L1210/cisplatin leukemia cells in mice at the optimal dose of 25 mg/kg/injection (median survival time of [treated mice/control mice]); summary of the method: as §1

With CARBOPLATIN the T/C (Mus musculus [1]) was 147% and the T/C (Mus musculus [2]) was 111%.
CISPLATIN gave a T/C (Mus musculus [3]) of 300%, a T/C (Mus musculus [4]) of 100% and a Tumor growth delay (Mus musculus [5]) of 16.3 days.
“Platinum IV (cis-1,2-diaminecyclohexyl)-trans-(acetate)2 (1,1-cyclobutanedicarboxylate)” showed a T/C (Mus musculus [6]) of 112%.
Substance “Platinum IV (cis-1,2-diaminecyclohexyl)-trans-(acetate)2 (malonate)” has a T/C (Mus musculus [6]) of 206%.
“Platinum IV (cis-1,2-diaminecyclohexyl)-trans-(acetate)2 (oxalate)” was tested, and the T/C (Mus musculus [7]) was 159%.
Work on “Platinum IV (trans-(1R,2R)-diaminecyclohexyl) (acetate)4” yielded a T/C (Mus musculus [6]) of 206%.
“Platinum IV (trans-(1R,2R)-diaminecyclohexyl)-trans-(acetate)2” was tested, and the T/C (Mus musculus [7]) was 265%, the T/C (Mus musculus [8]) was 144% and the Tumor growth delay (Mus musculus [9]) was 19.5 days.
With “Platinum IV (trans-(1R,2R)-diaminecyclohexyl)-trans-(acetate)2 (1,1-cyclobutanedicarboxylate)” the T/C (Mus musculus [6]) was 112%, the T/C (Mus musculus [10]) was 100% and the Tumor growth delay (Mus musculus [11]) was 15.8 days.
Substance “Platinum IV (trans-(1R,2R)-diaminecyclohexyl)-trans-(acetate)2 (cyclobutanecarboxylate)2” has a T/C (Mus musculus [7]) of 206% and a T/C (Mus musculus [8]) of 157%.
“Platinum IV (trans-(1R,2R)-diaminecyclohexyl)-trans-(acetate)2 (methylmalonate)” gave a T/C (Mus musculus [6]) of 147%, a T/C (Mus musculus [10]) of 93% and a Tumor growth delay (Mus musculus [11]) of 21.3 days.
In the case of “Platinum IV (trans-(1R,2R)-diaminecyclohexyl)-trans-(acetate)2 (oxalate)”, the T/C (Mus musculus [12]) was 171%.
For “Platinum IV (trans-(1R,2R)-diaminecyclohexyl)-trans-(trifluoroacetate)2 (1,1-cyclobutanedicarboxylate)”, the T/C (Mus musculus [6]) was 253% and the T/C (Mus musculus [13]) was 205%.
In the case of “Platinum IV (trans-(1R,2R)-diaminecyclohexyl)-trans-(trifluoroacetate)2 (acetate)4”, the T/C (Mus musculus [14]) was 218% and the T/C (Mus musculus [15]) was 148%.
In the case of “Platinum IV (trans-(1R,2R)-diaminecyclohexyl)-trans-(trifluoroacetate)2 (oxalate)”, the T/C (Mus musculus [12]) was > 700% and the T/C (Mus musculus [8]) was 176%.
“Platinum IV (trans-(1S,2S)-diaminecyclohexyl) (acetate)4” was tested, and the T/C (Mus musculus [6]) was 194%.
Work on “Platinum IV (trans-(1S,2S)-diaminecyclohexyl)-trans-(acetate)2 (cyclobutanecarboxylate)2” yielded a T/C (Mus musculus [12]) of 182%.
Substance “Platinum IV (trans-(1S,2S)-diaminecyclohexyl)-trans-(acetate)2 (oxalate)” has a T/C (Mus musculus [12]) of 135%.
[Pt(O2CCH3)4(dach)]dach was tested, and the T/C (Mus musculus [6]) was 182%.
